Reference: ChEMBL document CHEMBL1129445 (J Med Chem, 1996)

Key:
[1] = target: T1, Inosine-5'-monophosphate dehydrogenase 2 (Homo sapiens, UniProt P12268); experiment: Inhibition of human recombinant type II Inosine Monophosphate Dehydrogenase at 100 uM
Method in brief: (§1)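 Reactions are run either at pH 7.4 (0.1 M K phosphate, 0.5 M KCl, 3 mM EDTA, 10 μg/mL BSA) or at pH 8.0 (0.1 M Tris-HCl, 0.1 M KCl, 3 mM EDTA, 100 μg/mL BSA). DMSO ≤10%, compounds tested up to 100 μM. IC50 from fit of fractional activity = V0/[(I/IC50)^n + 1].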

Homo sapiens [2] = organism: Homo sapiens; experiment: Compound was tested for inhibition of human Lymphocyte proliferation. The IC50 values were determined by interpolation using the cubic spline determination at 10 uM; format: functional
Method in brief: (§2)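 Human PBMC are isolated on Ficoll from heparinized blood and plated at 2 × 10^5 cells/well in RPMI-1640 with 5% FCS. Cells are stimulated with PHA (10 μg/mL final) and given compound at time 0, at 4-6 concentrations between 0.001 and 20 μM (tested to 10 μM). Cultures run in quadruplicate for 72 h at 37 °C, 7% CO2, with [3H]thymidine (0.5 μCi/well) for the last 6 h. IC50 by cubic-spline interpolation of the means.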

[3] = Compound was tested for inhibition of human Lymphocyte proliferation. The IC50 values were determined by interpolation using the cubic spline determination.; format: functional; method in brief: as §2
[4] = target: T1, Inosine-5'-monophosphate dehydrogenase 2; experiment: Inhibition of human recombinant type II Inosine Monophosphate Dehydrogenase. at pH 8.0
Method in brief: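 Recombinant human type II IMPDH (12.5-25 pmol) in 0.1 M Tris-HCl pH 8.0, 0.1 M KCl, 3 mM EDTA, 100 μg/mL BSA. […] IC50 fitted with a Hill equation, fractional activity = V0/[(I/IC50)^n + 1].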

[5] = target: T1, Inosine-5'-monophosphate dehydrogenase 2; experiment: Inhibition of human recombinant inosine monophosphate dehydrogenase type II.; method in brief: as §1
Mus musculus [6] = experiment: Tested for the inhibition of murine PFC response at 50 mg/kg dose; format: functional
Homo sapiens [7] = organism: Homo sapiens; experiment: Inhibition of human Lymphocyte proliferation. The IC50 values were determined by interpolation using cubic spline determination.; format: functional; method in brief: as §2
Mus musculus [8] = experiment: Tested for the inhibition of murine PFC response at 100 mg/kg dose; format: functional
Mus musculus [9] = experiment: % inhibition of Murine plaque forming cells response was measured in Mice at 25 mg/kg dose; format: functional
Mus musculus [10] = organism: Mus musculus; experiment: Effective dose was measured in mice as concentration required to inhibit 50% inhibition of Murine PFC response; format: functional
Method in brief: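 Jerne plaque assay in female C3H or CD-1 mice immunized ip with SRBC on day 0, with oral daily dosing over the next 4 days. Splenic PFC per 10^6 WBC counted on day 4. ED50 read graphically from the dose-inhibition data.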

Mus musculus [11] = experiment: % inhibition of Murine plaque forming cells response was measured in Mice at 6.25 mg/kg dose; format: functional
Mus musculus [12] = experiment: % inhibition of Murine plaque forming cells response was measured in Mice at 12.5 mg/kg dose; format: functional
Homo sapiens [13] = organism: Homo sapiens; experiment: Inhibition of human Lymphocyte proliferation. The IC50 values were determined by interpolation using the cubic spline determination at 10 uM; format: functional; method in brief: as §2
Mus musculus [14] = experiment: Tested for the inhibition of murine PFC response at 12.5 mg/kg dose; format: functional
Mus musculus [15] = experiment: Tested for the inhibition of murine PFC response at 25 mg/kg dose; format: functional

Row | Compound | IC50 [5] | IC50 (Homo sapiens [7]) | also measured
1 | CO/N=C/c1c(C)c(C)c(OC)c(C/C=C(\C)CCC(=O)O)c1O |  |  | IC50 [1]: 52.8 µM; IC50 (Homo sapiens [2]): > 10 µM
2 | COc1c(C)c2c(c(O)c1C/C=C(\C)CCC(=O)O)C(=O)N(C)C2 |  |  | IC50 [3]: > 10 µM; IC50 [4]: > 100 µM
3 | COc1cc(C/C=C(\C)CCC(=O)O)c(OC)c(C)c1C | 50 µM |  | 
4 | C/C(=C\Cc1c(C)c(C)c2c(c1O)C(=O)OC2)CCC(=O)O |  | 0.25 µM | inhibition in vivo at 50 mg/kg (Mus musculus [6]): 45%; IC50 [4]: 0.0186 µM
5 | COc1c(C)c(C)c(C)c(O)c1C/C=C(\C)CCC(=O)O | 0.959 µM | 3.7 µM | 
6 | COc1cc2c(c(O)c1C/C=C(\C)CCC(=O)O)C(=O)OC2 |  |  | IC50 [4]: 0.515 µM
7 | COc1c(C)c(C)c(Cl)c(N)c1C/C=C(\C)CCC(=O)O | 0.489 µM | 4.1 µM | inhibition in vivo at 100 mg/kg (Mus musculus [8]): 42%
8 | COc1c(C)c(C)c(C#N)c(N)c1C/C=C(\C)CCC(=O)O | 14.8 µM | 4.1 µM | 
9 | COc1c(C)c(C)c(Cl)c(C)c1C/C=C(\C)CCC(=O)O |  |  | IC50 [1]: 1.7 µM; IC50 (Homo sapiens [13]): > 10 µM
10 | C/C(=C\Cc1c(C)c(C)c(C)c(Cl)c1O)CCC(=O)O | 0.0693 µM | 0.36 µM | 
11 | C/C(=C\Cc1cc(C)c2c(c1O)C(=O)OC2)CCC(=O)O |  |  | IC50 [4]: 6.96 µM
12 | COc1c(C)c(C)c(F)c(Cl)c1C/C=C(\C)CCC(=O)O |  |  | IC50 [1]: 11.8 µM; IC50 (Homo sapiens [13]): > 10 µM
13 | COc1c(C)c(C)c(Cl)c(Cl)c1C/C=C(\C)CCC(=O)O |  |  | IC50 [1]: 0.557 µM; IC50 (Homo sapiens [13]): > 10 µM
14 | COc1c(C)c(C)cc(O)c1C/C=C(\C)CCC(=O)O | 51.8 µM |  | 
15 | COc1c(C)c(C)c(Cl)c(F)c1C/C=C(\C)CCC(=O)O | 0.437 µM | 7.5 µM | inhibition in vivo at 100 mg/kg (Mus musculus [8]): 0%
16 | COc1c(C)c(C)c(C=O)c(O)c1C/C=C(\C)CCC(=O)O | 1.12 µM | 10 µM | 
17 | COc1c(C/C=C(\C)CCC(=O)O)cc(Br)c(C)c1C |  |  | IC50 [1]: 0.795 µM; IC50 (Homo sapiens [13]): > 10 µM
18 | COc1c(C)c(C)c(Cl)c(O)c1C/C=C(\C)CCC(=O)O | 0.0335 µM | 0.2 µM | inhibition in vivo at 100 mg/kg (Mus musculus [8]): 83%; inhibition in vivo at 12.5 mg/kg (Mus musculus [14]): 0%; inhibition in vivo at 25 mg/kg (Mus musculus [15]): 0%
19 | CCc1c2c(c(O)c(C/C=C(\C)CCC(=O)O)c1OC)C(=O)OC2 |  | 3 µM | IC50 [4]: 0.41 µM
20 | COc1c(C)c(C)c(C#N)c(O)c1C/C=C(\C)CCC(=O)O | 0.534 µM | 1.7 µM | 
21 | CCOc1c(C)c2c(c(O)c1C/C=C(\C)CCC(=O)O)C(=O)OC2 |  | 0.43 µM | IC50 [4]: 0.0898 µM
22 | COc1c(C)c(C)c(O)c(Cl)c1C/C=C(\C)CCC(=O)O |  |  | IC50 [1]: 2.88 µM; IC50 (Homo sapiens [13]): > 10 µM
23 | COc1c(C)c2c(c(O)c1C/C=C(\C)CCC(=O)O)C(=O)OC2C (centres undefined) |  | 0.6 µM | IC50 [4]: 0.42 µM
24 | COc1c(C)c2c(c(O)c1C/C=C(\C)CCC(=O)O)C(=O)NC2 |  | 1.5 µM | IC50 [4]: 0.244 µM
25 | C/C(=C\Cc1c(C)c(C)c(C)c([N+](=O)[O-])c1O)CCC(=O)O | 0.289 µM | 3.2 µM | 
26 | COc1c(C)c(C)c(I)c(O)c1C/C=C(\C)CCC(=O)O | 0.592 µM | 4.9 µM | 
27 | COc1c(C/C=C(\C)CCC(=O)O)c(O)c2c(c1C(N)=O)COC2=O |  | > 10 µM | IC50 [4]: > 100 µM

Now from value to compound, other results behind:

Row | IC50 [5] | Compound | IC50 (Homo sapiens [7]) | also measured
28 | 0.0126 µM | CCc1c(C)c2c(c(O)c1C/C=C(\C)CCC(=O)O)C(=O)OC2 | 0.057 µM | inhibition in vivo at 25 mg/kg (Mus musculus [9]): 93%; ED50 (Mus musculus [10]): 9 mg/kg; inhibition in vivo at 6.25 mg/kg (Mus musculus [11]): 25%; inhibition in vivo at 12.5 mg/kg (Mus musculus [12]): 73%
29 | 0.14 µM | COc1c(C)c2c(c(O)c1C/C=C(\C)CCC(=O)O)C(=O)CC2 | 0.83 µM | 
30 | 0.00851 µM | C=Cc1c(C)c2c(c(O)c1C/C=C(\C)CCC(=O)O)C(=O)OC2 | 0.093 µM | 
31 | 0.537 µM | COc1c(C/C=C(\C)CCC(=O)O)cc(Cl)c(C)c1C | 6.7 µM | 
32 | 17 µM | COc1c(C/C=C(\C)CCC(=O)O)cc(N)c(C)c1C |  | 
